Reference: the RNAGym collection of RNA variant scans (doi:10.1126/science.aae0568)
Variants at the floor of the assay were thinned out.

B1: tRNA (parent)
chain: GUUCCGUUGGCGUAAUGGUAACGCGUCUCCCUCCUAAGGAGAAGACUGCGGGUUCGAGUCCCGUACGGAACG

Variants of: B1
Experiment: yeast fitness relative to wild type (ratio to wild type); higher = fitter; tRNA-Arg(CCU), competitive growth, 37 C, YPD
How it was run: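 Amplicons of the tRNA-Arg(CCU) gene were sequenced, 100-nucleotide paired-end, from the start population and from each end population of a pooled yeast competition. The competition, in six parallel replicates, lasted 24 hours in YPD at 37°C. Fitness relative to wild type was calculated from changes in genotype frequencies. Genotypes had to have ≥ 100 starting reads, and estimates < 0.5 were set to 0.5.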

First: U7A G44C A45U
Second: U7C C30G A40C A42G
The yeast fitness of the first is lower: 0.503 for the first, 0.534 for the second.

First: U7C C46U
Second: U7C C46G
The yeast fitness of the first is lower: 0.884 for the first, 0.943 for the second.

First: U7A U19G G58A A69C
Second: U7A U13A G23A
The yeast fitness of the first is higher: 0.527 for the first, ≤ 0.5 for the second.

Going from U7C C29G A40U to U7A G41C G63C A65U, the yeast fitness falls from 0.665 to ≤ 0.5.

First: U7C A14C
Second: U7C A14G
The yeast fitness of the first is lower: 0.679 for the first, 0.86 for the second.

Compared with U7A G68C, U7C C33U G39C G58A is lower in yeast fitness: 0.811 for the first, ≤ 0.5 for the second.

Compared with U7C A37C A40C A45U A57C A70U, U7C G9C G41A is lower in yeast fitness: 0.555 for the first, ≤ 0.5 for the second.

First: U7C C27U A45C
Second: U7C A15C G25A G38A A45G G52A C61G
The yeast fitness of the first is higher: 0.609 for the first, ≤ 0.5 for the second.

Going from U7A U54C to U7C C30U G44A G56A, the yeast fitness falls from 0.734 to 0.522.

U7C A21U C22A and U7C C30U G39C cannot be ordered by yeast fitness: ≤ 0.5 for the first, ≤ 0.5 for the second.

U7C A21C C34U C49U A69U and U7C C29U C31A C66G G67U cannot be ordered by yeast fitness: ≤ 0.5 for the first, ≤ 0.5 for the second.

U7C C55A G67A and U7C C33U G58A C66A cannot be ordered by yeast fitness: ≤ 0.5 for the first, ≤ 0.5 for the second.

U7A U8G C30G and U7C C31G U32C G48C G50A A65U cannot be ordered by yeast fitness: ≤ 0.5 for the first, ≤ 0.5 for the second.

U7C C27A A69U and U7C C29A U32C C60A cannot be ordered by yeast fitness: ≤ 0.5 for the first, ≤ 0.5 for the second.

U7C A20G U32G and U7C G10C C61G C62U cannot be ordered by yeast fitness: ≤ 0.5 for the first, ≤ 0.5 for the second.

U7C A15C A40G U53G and U7C A14G G23A G25A A36U A43U cannot be ordered by yeast fitness: ≤ 0.5 for the first, ≤ 0.5 for the second.

Compared with U7A U32G U35A, U7C C49G A69C is higher in yeast fitness: ≤ 0.5 for the first, 0.58 for the second.

Going from U7C G9C U28C G41A to U7C C29G G44C, the yeast fitness rises from ≤ 0.5 to 0.567.

U7A U19G C60G and U7C C27U A36C G56C G68A A70U cannot be ordered by yeast fitness: ≤ 0.5 for the first, ≤ 0.5 for the second.

First: U7C A43C C55U
Second: U7A U8G C34A G58C C62A A69C
The yeast fitness of the first is higher: 0.543 for the first, ≤ 0.5 for the second.

Compared with U7A G23C C49G, U7A G23C C49G C66A is lower in yeast fitness: 0.566 for the first, ≤ 0.5 for the second.

Going from U7C G12A U13C U26C C61U G63A to U7C C31U A43G U59A, the yeast fitness falls from 0.596 to 0.505.

Going from U7C C49A G67A to U7C G12C, the yeast fitness rises from ≤ 0.5 to 0.914.

Going from U7A G17A G23A A45C U47A G50A to U7C A37G A42C C49G C61U, the yeast fitness rises from ≤ 0.5 to 0.504.

First: U7C A21C
Second: U7C A21U
The yeast fitness of the first is lower: 0.606 for the first, 0.769 for the second.

U7A G41C U54A C62U A70U and U7A G17C A37G C49A cannot be ordered by yeast fitness: ≤ 0.5 for the first, ≤ 0.5 for the second.

U7A G23C C34G U35G A40U A70C and U7C C33G A36G C49A G68C cannot be ordered by yeast fitness: ≤ 0.5 for the first, ≤ 0.5 for the second.

U7A U13A C46G C66U and U7C A14U G25C G39U C62G A65U cannot be ordered by yeast fitness: ≤ 0.5 for the first, ≤ 0.5 for the second.

First: U7C C33U A65U
Second: U7C C29G G67C
The yeast fitness of the first is lower: ≤ 0.5 for the first, 0.651 for the second.

First: U7C A36C C61G C66U A69U
Second: U7C C11G U32G C61U
The yeast fitness of the first is lower: ≤ 0.5 for the first, 0.59 for the second.

First: U7A G44C C49U C61A C62U C66U
Second: U7C C61U A70G
The yeast fitness of the first is lower: ≤ 0.5 for the first, 0.712 for the second.

U7C C30G U32C A40C C62U G67A and U7C C11U C31U C33G C49A G51A cannot be ordered by yeast fitness: ≤ 0.5 for the first, ≤ 0.5 for the second.

U7C A20C C34A G63C and U7C A36U G50C C60A G63A cannot be ordered by yeast fitness: ≤ 0.5 for the first, ≤ 0.5 for the second.

U7C G12A U13C U26C C60U and U7C A20G C31U A43G U59A cannot be ordered by yeast fitness: ≤ 0.5 for the first, ≤ 0.5 for the second.

U7C C34G A45G C60U A69U and U7C C27U G48A C55A G63A cannot be ordered by yeast fitness: ≤ 0.5 for the first, ≤ 0.5 for the second.

U7C A15C G38A A45G G52A C61G C66U and U7C G9A G23C A45C cannot be ordered by yeast fitness: ≤ 0.5 for the first, ≤ 0.5 for the second.

First: U7C A36G A43U
Second: U7C G9A A14C C33G G50C C60G U64A
The yeast fitness of the first is lower: 0.535 for the first, 0.618 for the second.

Going from U7A U8G C30G A70U to U7C C30G A40U A70U, the yeast fitness falls from 0.518 to ≤ 0.5.

U7C A14G C29U C31U C33U C49U and U7A U28A C61U U64A cannot be ordered by yeast fitness: ≤ 0.5 for the first, ≤ 0.5 for the second.

First: U7A U8A G10C C27G C34G C55U A57G
Second: U7C A69U
The yeast fitness of the first is lower: ≤ 0.5 for the first, 0.913 for the second.

Compared with U7C C62A, U7C C30U G39C U54C U64C is lower in yeast fitness: 0.786 for the first, ≤ 0.5 for the second.

Going from U7C A65U to U7C C29G G39A, the yeast fitness falls from 0.849 to ≤ 0.5.

Compared with U7C A15G C61G C66U A69U, U7A U64A is higher in yeast fitness: ≤ 0.5 for the first, 0.837 for the second.

Compared with U7A U13A C49A, U7A U19A is higher in yeast fitness: ≤ 0.5 for the first, 0.752 for the second.

First: U7A G18C C27A C31G A43G
Second: U7C C30U C34A A57U C66A
The yeast fitness of the first is lower: ≤ 0.5 for the first, 0.555 for the second.

First: U7C A36C A57U C61A C66G
Second: U7C A36C A57U C61A C66A
The yeast fitness of the first is higher: 0.537 for the first, ≤ 0.5 for the second.

Going from U7A U8A G10C C27G C34G to U7A U26C A69U, the yeast fitness rises from 0.564 to 0.574.

U7A U32C C33G and U7A U28A A69C cannot be ordered by yeast fitness: ≤ 0.5 for the first, ≤ 0.5 for the second.

Going from U7C A14C A21C C46A to U7C A14C A70C, the yeast fitness rises from ≤ 0.5 to 0.594.

First: U7C A20G A69C
Second: U7C A42C G58A
The yeast fitness of the first is higher: 0.594 for the first, ≤ 0.5 for the second.

First: U7C C31A U35G A42G
Second: U7A U54A U59C U64C
The yeast fitness of the first is higher: 0.591 for the first, ≤ 0.5 for the second.

U7C C31U U47C and U7C C22U C49U C55A cannot be ordered by yeast fitness: ≤ 0.5 for the first, ≤ 0.5 for the second.

Compared with U7A U19A U32C, U7C C62U A65U is lower in yeast fitness: 0.829 for the first, 0.542 for the second.

First: U7C G12A A45C C61G A65C
Second: U7A G38A
The yeast fitness of the first is lower: ≤ 0.5 for the first, 0.695 for the second.

Going from U7C C27U C60A to U7A U28G C30A G52A A69U, the yeast fitness rises from ≤ 0.5 to 0.607.

Going from U7C A14G G17A to U7C C11U, the yeast fitness rises from 0.531 to 0.886.

First: U7A G23A C29A
Second: U7C C66U
The yeast fitness of the first is lower: 0.531 for the first, 0.921 for the second.

U7C A20G C30A and U7A G39C C46G C49U C62U cannot be ordered by yeast fitness: ≤ 0.5 for the first, ≤ 0.5 for the second.

Going from U7C A37G to U7C A37C, the yeast fitness rises from 0.666 to 0.862.

Compared with U7A G39C, U7C C24A G67A is lower in yeast fitness: 0.608 for the first, ≤ 0.5 for the second.

First: U7C C61G C62U
Second: U7C C46A U64C
The yeast fitness of the first is lower: ≤ 0.5 for the first, 0.545 for the second.

Going from U7C G10A C24G to U7C C49U U54C, the yeast fitness rises from ≤ 0.5 to 0.508.

First: U7A G18C A70U
Second: U7A G23A C24U U35A C60A A69C
The yeast fitness of the first is lower: 0.662 for the first, 0.706 for the second.

U7A G23A C24U U35A C60A A69U and U7C C11U C22A C29G C33U cannot be ordered by yeast fitness: ≤ 0.5 for the first, ≤ 0.5 for the second.

Going from U7C G10C C46U to U7A U32C A65G, the yeast fitness rises from 0.523 to 0.558.

Going from U7A U8C G23A G56C C66G to U7C C33U G63A, the yeast fitness falls from 0.677 to 0.54.

First: U7A G56C C66U
Second: U7C A14G G17A A69U A70U
The yeast fitness of the first is lower: ≤ 0.5 for the first, 0.594 for the second.

First: U7C C22U C29G
Second: U7C
The yeast fitness of the first is lower: ≤ 0.5 for the first, 1.01 for the second.

U7A G23C C31G C33U A42G G52C G58C and U7C C22G C24A G25C cannot be ordered by yeast fitness: ≤ 0.5 for the first, ≤ 0.5 for the second.

Going from U7A U8A G25A C62G to U7A U32A A42U C60A, the yeast fitness rises from ≤ 0.5 to 0.619.

Going from U7C A45U U54C to U7A G50C U53C C55U, the yeast fitness falls from 0.557 to ≤ 0.5.

U7C A15G G51C A57U and U7A G39A C49A cannot be ordered by yeast fitness: ≤ 0.5 for the first, ≤ 0.5 for the second.

Compared with U7A U8A U35C, U7C C34A is higher in yeast fitness: 0.601 for the first, 0.764 for the second.

Going from U7A G17C C24G C29A G48C to U7C A15C A40G A57G, the yeast fitness rises from ≤ 0.5 to 0.649.

U7C C27A G51C C60U A69C and U7A G18U C31U C49G cannot be ordered by yeast fitness: ≤ 0.5 for the first, ≤ 0.5 for the second.

Going from U7C C22G to U7C C30A U54A A57C, the yeast fitness falls from 0.842 to ≤ 0.5.

Compared with U7C A43G A65C, U7A G18C C27G G38A is lower in yeast fitness: 0.591 for the first, ≤ 0.5 for the second.

Going from U7A U16C G17A C29U C31A to U7C C33G A37U A40C A69U, the yeast fitness rises from ≤ 0.5 to 0.533.

Going from U7A U28A to U7A U28C, the yeast fitness rises from 0.605 to 0.711.

First: U7C C29U U47A C62G
Second: U7C C31U
The yeast fitness of the first is lower: ≤ 0.5 for the first, 0.954 for the second.

First: U7C C31G
Second: U7C C11G C24U G48A C66U
The yeast fitness of the first is higher: 0.81 for the first, ≤ 0.5 for the second.

Compared with U7C A14U A65C, U7C C22U U53A is higher in yeast fitness: ≤ 0.5 for the first, 0.71 for the second.

First: U7C A15G A20U C24G U35C A36C C61A
Second: U7A U53C
The yeast fitness of the first is lower: ≤ 0.5 for the first, 0.604 for the second.

In the case of U7C A21G C49U, the yeast fitness is reported as 0.722.
